Reference: ChEMBL document CHEMBL1127414 (J Med Chem, 1994)
Converted amounts (≈) assume the structure as drawn. One block for each molecule: values may come before it.

Legend:
[1] = system: HepG2; experiment: Concentration required to inhibit cholesterol synthesis in Hep G2 cells relative to control (IC50 of L-694,599); type: functional, Homo sapiens
How it was run: (§1)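 Hep G2 cells held 2 days in lipoprotein-depleted FBS to stimulate sterol synthesis, then given inhibitor in serum-free medium for 2 h. 15 μCi [5-3H]mevalonate (0.2 mCi/mmol) added for 1 h. Cells washed and saponified, and radioactivity counted by scintillation.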

[2] = system: Mus musculus; experiment: Tested for its ability to inhibit the incorporation of [5-3H]-mevalonolactone into cholesterol by in vivo mouse assay by peroral administration at a dose of 40 mg/kg; type: ADME, organism-based; parameters: dose 40 mg/kg, route oral; conditions: po
How it was run: (§2)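 Female Swiss Webster mice (~25 g), six per group, dosed po by gavage with inhibitor suspended in 5% emulphor. 30 min later, 0.5 μCi/mouse [5-3H]mevalonolactone in saline given sc. Livers removed 30 min after that and saponified in KOH/EtOH overnight at 55 °C, then petroleum-ether extracted. Nonsaponifiable dpm counted. Compounds first tested at a single dose (typically 12 or 24 mg/kg).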

[3] = target: T1, Squalene synthase (Rattus norvegicus, UniProt Q02769); experiment: Tested for inhibition against squalene synthase enzyme in rat liver
T1 sequence (Q02769 whole entry): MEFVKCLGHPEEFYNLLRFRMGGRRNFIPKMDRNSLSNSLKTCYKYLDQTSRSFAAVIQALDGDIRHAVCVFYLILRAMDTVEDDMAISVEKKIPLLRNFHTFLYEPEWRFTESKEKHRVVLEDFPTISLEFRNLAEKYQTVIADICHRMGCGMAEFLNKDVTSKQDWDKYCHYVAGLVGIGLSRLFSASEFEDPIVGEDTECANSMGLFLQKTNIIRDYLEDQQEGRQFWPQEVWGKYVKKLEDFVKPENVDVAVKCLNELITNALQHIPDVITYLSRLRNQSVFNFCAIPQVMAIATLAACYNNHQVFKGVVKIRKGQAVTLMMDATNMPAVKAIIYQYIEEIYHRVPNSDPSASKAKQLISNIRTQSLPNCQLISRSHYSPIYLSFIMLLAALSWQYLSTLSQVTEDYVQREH

[4] = target: T2, Squalene synthase (Rattus norvegicus) (UniProt Q02769); experiment: concentration required to inhibit rat liver squalene synthase enzyme relative to control (L-694,599)
T2 sequence (whole entry): T1 sequence (Q02769 whole entry)
How it was run: (§3)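 Enzyme from rat liver. […] Inhibitors added in DMSO (0.3% final) as 3-fold serial dilutions, usually up to 30 ng/mL (about 40 nM). IC50 read from % inhibition vs log concentration.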

[5] = system: HepG2; experiment: Concentration required to inhibit cholesterol synthesis in Hep G2 cells; type: functional, cell-based; conditions: Homo sapiens; how it was run: as §1
[6] = target: T2, Squalene synthase (Rattus norvegicus); experiment: Concentration required to inhibit rat liver squalene synthase enzyme relative to control (L-694,599); how it was run: as §3
[7] = system: HepG2; experiment: Concentration of compound required to inhibit cholesterol synthesis in Hep G2 cells relative to control (IC50 of L-694,599); type: functional, Homo sapiens; how it was run: as §1
[8] = system: Mus musculus; experiment: Ability to inhibit the incorporation of [5-3H]-mevalonolactone into cholesterol by in vivo mouse assay by peroral administration at a dose of 24 mg/kg; type: functional; conditions: route oral; how it was run: as §2
[9] = system: Aspergillus fumigatus; experiment: Concentration required to inhibit growth of MF 4839 strain of Aspergillus fumigatus; type: functional
How it was run: (§4)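 Broth microdilution against a panel of clinically relevant fungal strains. Read-out was the minimum fungicidal concentration in μg/mL.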

[10] = system: Cryptococcus neoformans; experiment: Concentration required to inhibit growth of MY 1051 strain of Cryptococcus neoformans; type: functional; how it was run: as §4
[11] = system: Candida tropicalis; experiment: Concentration required to inhibit growth of MY 1012 strain of Candida tropicalis; type: functional; how it was run: as §4
[12] = system: Cryptococcus neoformans; experiment: Concentration required to inhibit growth of MY 2061 strain of Cryptococcus neoformans; type: functional; how it was run: as §4
[13] = system: Candida albicans; experiment: Concentration required to inhibit growth of MY 1055 strain of Candida albicans; type: functional; how it was run: as §4
[14] = system: Candida albicans; experiment: Concentration required to inhibit growth of MY 1750 strain of Candida albicans; type: functional; how it was run: as §4
[15] = system: Trichophyton benhamiae; experiment: Concentration required to inhibit growth of MF 4864 strain of Trichophyton mentagrophytes; type: functional, Arthroderma benhamiae; how it was run: as §4
[16] = system: Candida parapsilosis; experiment: Concentration required to inhibit growth of MY 1010 strain of Candida parapsilosis; type: functional; conditions: Lodderomyces parapsilosis; how it was run: as §4
[17] = target: T1, Squalene synthase; experiment: Concentration required for inhibition of rat liver squalene synthase enzyme at 161 nM; NA = not active
[18] = target: T1, Squalene synthase; experiment: Concentration required for inhibition of rat liver squalene synthase enzyme at 161 nM; Not active
[19] = system: Mus musculus; experiment: Tested for its ability to inhibit the incorporation of [5-3H]-mevalonolactone into cholesterol by in vivo mouse assay by peroral administration at a dose of 12 mg/kg; type: functional; conditions: route oral; how it was run: as §2
[20] = target: T3, Squalene synthase (Mus musculus) (UniProt P53798); experiment: Tested for the effective dose required for the incorporation of [5-3H]-mevalonolactone into cholesterol by in vivo mouse assay by peroral administration; type: functional, organism-based; how it was run: as §2
T3 sequence (whole entry): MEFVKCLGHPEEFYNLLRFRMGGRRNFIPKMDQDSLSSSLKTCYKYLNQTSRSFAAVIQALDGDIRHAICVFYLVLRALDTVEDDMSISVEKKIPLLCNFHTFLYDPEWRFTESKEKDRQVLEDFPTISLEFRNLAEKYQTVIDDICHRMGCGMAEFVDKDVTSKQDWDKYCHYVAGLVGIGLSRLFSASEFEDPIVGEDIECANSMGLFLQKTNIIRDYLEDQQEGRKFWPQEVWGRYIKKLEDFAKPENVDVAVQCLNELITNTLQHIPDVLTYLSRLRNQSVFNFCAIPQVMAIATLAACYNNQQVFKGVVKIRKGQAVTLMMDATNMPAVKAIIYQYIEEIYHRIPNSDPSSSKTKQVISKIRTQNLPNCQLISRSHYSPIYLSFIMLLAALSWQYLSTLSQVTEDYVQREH

[21] = system: Mus musculus; experiment: Tested for its ability to inhibit the incorporation of [5-3H]-mevalonolactone into cholesterol by in vivo mouse assay by peroral administration at a dose of 6 mg/kg; type: functional; conditions: route oral; how it was run: as §2

IC50 [3]: 190 pM
Relative activity [4]: 0.47
IC50 [5]: 1.9 µM
SMILES: C=C(CCC12OC(C(=O)O)C(O)(C(=O)O)C(C(=O)O)(O1)[C@H](OC(=O)OCCCCCCCCCCCC)[C@H]2O)[C@@H](OC(C)=O)[C@H](C)Cc1ccccc1 (stereo partly drawn)
Relative activity [1]: 4.36
inhibition at 40 mg/kg [2]: 5%

Relative activity [6]: 2
IC50 [3]: 60 pM
IC50 [5]: 1.3 µM
SMILES: C=C(CCC12OC(C(=O)O)C(O)(C(=O)O)C(C(=O)O)(O1)[C@H](OCCCCCCCCCCCOc1ccccc1)[C@H]2O)[C@@H](OC(C)=O)[C@H](C)Cc1ccccc1 (stereo partly drawn)
Relative activity [7]: 6.38

IC50 [5]: 3.6 µM
SMILES: C=C(CCC12OC(C(=O)O)C(O)(C(=O)O)C(C(=O)O)(O1)[C@H](OC(=O)NCCCCCCCCCC)[C@H]2O)[C@@H](OC(C)=O)[C@H](C)Cc1ccccc1 (stereo partly drawn)
inhibition in vivo at 24 mg/kg [8]: 4%
MFC [9]: 32 µg/mL (≈ 44.3 µM)
MFC [10]: 4 µg/mL (≈ 5.54 µM)
MFC [11]: 16 µg/mL (≈ 22.2 µM)
MFC [12]: 0.5 µg/mL (≈ 0.693 µM)
MFC [13]: 8 µg/mL (≈ 11.1 µM)
MFC [14]: 4 µg/mL (≈ 5.54 µM)
MFC [15]: 2 µg/mL (≈ 2.77 µM)
MFC [16]: 8 µg/mL (≈ 11.1 µM)

IC50 [17]: Not Active
SMILES: C=C(CCC12OC(C(=O)O)C(OCCCCCCCCCCCCCC)(C(=O)O)C(C(=O)O)(O1)[C@H](OCCCCCCCCCCCCCC)[C@H]2O)[C@@H](OC(C)=O)[C@H](C)Cc1ccccc1 (stereo partly drawn)

IC50 [18]: Not Active
ED50 [20]: > 12 mg/kg
SMILES: C=C(CCC12OC(C(=O)O)C(O)(C(=O)O)C(C(=O)O)(O1)[C@H](OC(=O)CCC(=O)O)[C@H]2O)[C@@H](OC(C)=O)[C@H](C)Cc1ccccc1 (stereo partly drawn)
inhibition in vivo at 12 mg/kg [19]: -20%

Relative activity [4]: 0.01
ED50 [20]: > 6 mg/kg
SMILES: C=C(CCC12OC(C(=O)O)C(O)(C(=O)O)C(C(=O)O)(O1)[C@H](O/C(S)=N/C(C)C)[C@H]2O)[C@@H](OC(C)=O)[C@H](C)Cc1ccccc1 (stereo partly drawn)
inhibition in vivo at 6 mg/kg [21]: 9%

IC50 [18]: Not Active
ED50 [20]: > 12 mg/kg
SMILES: C=C(CCC12OC(C(=O)O)C(O)(C(=O)O)C(C(=O)O)(O1)[C@H](OC(=O)CCCN)[C@H]2O)[C@@H](OC(C)=O)[C@H](C)Cc1ccccc1 (stereo partly drawn)
inhibition in vivo at 12 mg/kg [19]: 0%

IC50 [17]: Not Active
SMILES: C=C(CCC12OC(C(=O)O)C(OCCCCCCCCCCCOc3ccccc3)(C(=O)O)C(C(=O)O)(O1)[C@H](OCCCCCCCCCCCOc1ccccc1)[C@H]2O)[C@@H](OC(C)=O)[C@H](C)Cc1ccccc1 (stereo partly drawn)

IC50 [18]: Not Active
ED50 [20]: > 12 mg/kg
SMILES: C=C(CCC12OC(C(=O)O)C(O)(C(=O)O)C(C(=O)O)(O1)[C@H](OC(=O)C(C)(C)C)[C@H]2O)[C@@H](OC(C)=O)[C@H](C)Cc1ccccc1 (stereo partly drawn)
inhibition in vivo at 12 mg/kg [19]: -2%
